We go through 16 compounds from ChEMBL document CHEMBL1129442, “Synthesis and structure-activity relationship of pyrazolo[3,4-d]pyrimidines: potent and selective adenosine A1 receptor antagonists” (J Med Chem, 1996).

SMILES strings stand for the structures. A value given as a limit tells only on which side of the number the result lay.

The target in experiment [1] is T1, Adenosine receptor A1 (Rattus norvegicus, UniProt P25099).
T1 sequence (P25099 whole entry): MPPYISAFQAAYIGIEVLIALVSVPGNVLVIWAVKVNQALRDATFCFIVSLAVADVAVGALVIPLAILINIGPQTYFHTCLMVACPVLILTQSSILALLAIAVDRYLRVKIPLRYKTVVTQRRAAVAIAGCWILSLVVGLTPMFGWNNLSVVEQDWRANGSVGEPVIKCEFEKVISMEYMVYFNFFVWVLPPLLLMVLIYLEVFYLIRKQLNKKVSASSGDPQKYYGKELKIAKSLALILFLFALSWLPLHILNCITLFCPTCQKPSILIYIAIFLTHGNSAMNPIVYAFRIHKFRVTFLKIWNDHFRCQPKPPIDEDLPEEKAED
Briefly: Displacement of [3H]N6-PIA from Adenosine A1 receptor from rat whole brain. The gist of the method:
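Rat whole-brain membranes (100 µg, pretreated with 0.1 U/mg adenosine deaminase, 10 min, 37 °C) incubated 90 min at 25 °C with 1 nM (R)-[3H]-N6-PIA in 50 mM Tris-HCl pH 7.4. Test compound given at ≥12 concentrations, final Me2SO 1%, 2% or 5%. Nonspecific binding defined with 10 µM 2-chloroadenosine. Bound ligand collected by filtration on glass fiber filters. Ki derived from IC50 via Cheng-Prusoff (Kd 1 nM). At least two experiments in duplicate, mean ± SEM.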
On the technique in general: In a radioligand displacement assay an active substance lowers the binding of a labelled ligand.

The target of experiment [2] is Adenosine receptor A2a (Rattus norvegicus, UniProt P30543). The experiment can be described thus: Inhibition of [3H]CGS-21680 binding to Adenosine A2A receptor of rat striatal membranes. The class given is cell membranes, Membrane. The gist of the method:
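Rat striatal membranes (150 µg, adenosine deaminase-pretreated) incubated 120 min at 25 °C with 5 nM [3H]CGS 21680 in 50 mM Tris-HCl, 10 mM MgCl2, pH 7.4. Test compound given at ≥12 concentrations, final Me2SO 1%, 2% or 5%. Nonspecific binding defined with 20 µM 2-chloroadenosine. Bound ligand filtered as for the A1 assay. Ki derived from IC50 via Cheng-Prusoff (Kd 14.9 nM). At least two experiments in duplicate, mean ± SEM.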

Experiment [3] addresses Adenosine receptors; A1 & A2a (Rattus norvegicus) (UniProt P25099+P30543). Briefly: Ratio of Binding Constants for adenosine A2A and A1 receptors. The class given is protein assay.
The target in experiment [4] is Adenosine receptor A2a (Rattus norvegicus) (UniProt P30543). Briefly: Percent inhibition of [3H]CGS-21680 binding to Adenosine A2A receptor rat striatal membranes. The following applies: Membrane, concentration not given here. The class given is cell membranes.
Adenosine receptor A2a (Rattus norvegicus), sequence (P30543 whole entry): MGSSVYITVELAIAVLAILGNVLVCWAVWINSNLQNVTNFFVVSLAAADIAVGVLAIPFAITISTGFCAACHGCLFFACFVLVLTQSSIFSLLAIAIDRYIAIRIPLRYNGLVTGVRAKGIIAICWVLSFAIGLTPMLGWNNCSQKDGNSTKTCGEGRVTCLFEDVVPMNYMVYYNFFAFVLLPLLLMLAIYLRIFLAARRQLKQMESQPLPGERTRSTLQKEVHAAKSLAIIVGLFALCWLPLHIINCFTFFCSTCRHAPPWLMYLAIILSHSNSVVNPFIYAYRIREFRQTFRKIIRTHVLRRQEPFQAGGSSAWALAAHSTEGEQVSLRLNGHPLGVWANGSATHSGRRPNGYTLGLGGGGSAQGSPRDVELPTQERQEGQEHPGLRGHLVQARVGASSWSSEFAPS

For orientation: Ki means the equilibrium dissociation constant of an inhibitor or competing ligand from its target. A lower Ki goes with a stronger hold on the target. For orientation: inhibition means the relative decrease from the control value, in per cent. Low readings indicate little suppression, high ones strong suppression.

Adenosine receptors; A1 & A2a (Rattus norvegicus), sequence (P30543 whole entry, looked up, one chain of several): as the sequence (P30543 whole entry) above
Adenosine receptor A2a, sequence (P30543 whole entry): as above

Take `CCCC(Sc1nc(SC)c2cnn(-c3ccccc3)c2n1)C(N)=O` (centres undefined): the Ki in experiment [1] is 7.55 nM; in experiment [2], 4380 nM. The Ratio in experiment [3] amounted to 580.

On to `CCC(Sc1nc(SC)c2cnn(-c3ccccc3)c2n1)C(N)=O` (centres undefined), for which the Ki in experiment [1] was determined as 8.4 nM; in experiment [2] it was 796 nM. The Ratio in experiment [3] stood at 95.

In the case of `CC(C)C(Sc1nc2c(cnn2-c2ccccc2)c(=S)[nH]1)C(N)=O` (centres undefined), in experiment [1], the Ki worked out at 256 nM. That is a sub-micromolar value.

For `CCCCC(Sc1nc(S)c2cnn(-c3ccccc3)c2n1)C(N)=O` (centres undefined), in experiment [1], the Ki is 37.2 nM. In experiment [4], this compound returned an inhibition of 52%. For the same compound, the Ratio in experiment [3] is greater than 270.

Take `CCC(Sc1nc2c(cnn2-c2ccccc2)c(=S)[nH]1)C(N)=O` (centres undefined): the Ki worked out at 155 nM in experiment [1] and 8750 nM in experiment [2].

Regarding `CCC(Sc1nc(N)c2cnn(-c3ccccc3)c2n1)C(N)=O` (centres undefined), the Ki in experiment [1] is 1.56 nM; in experiment [2], 44.5 nM. For the same compound, in experiment [3], the Ratio came to 29.

On to `CC(C)C(Sc1nc(S)c2cnn(-c3ccccc3)c2n1)C(N)=O` (centres undefined), for which the inhibition in experiment [4] came to 44%. Besides, the Ratio in experiment [3] was greater than 78.

As to `CCC(Sc1nc(S)c2cnn(-c3ccccc3)c2n1)C(N)=O` (centres undefined), the Ratio in experiment [3] came to 56.

For the compound `CCCCC(Sc1nc(NC)c2cnn(-c3ccccc3)c2n1)C(N)=O` (centres undefined), the Ki in experiment [1] amounted to 0.745 nM; in experiment [2], 247 nM. Further, the Ratio in experiment [3] was determined as 332.

As for `CCCCC(Sc1nc(SC)c2cnn(-c3ccccc3)c2n1)C(N)=O` (centres undefined), in experiment [1], the Ki was found to be 6.81 nM. The same compound returned an inhibition in experiment [4] of 12%. In experiment [3], the Ratio is greater than 5900.

In the case of `CCCC(Sc1nc2c(cnn2-c2ccccc2)c(=S)[nH]1)C(N)=O` (centres undefined), the results for the Ki in experiment [1] and in experiment [2] were 56.3 nM and 4450 nM, respectively.

Consider `CCCC(Sc1nc(S)c2cnn(-c3ccccc3)c2n1)C(N)=O` (centres undefined), for which the Ratio in experiment [3] turned out to be 79.

`CSc1nc(SC(C(N)=O)C(C)C)nc2c1cnn2-c1ccccc1` (centres undefined) gave a Ki in experiment [1] of 15.7 nM. In experiment [4], this compound came in with an inhibition of 37%. The Ratio in experiment [3] was greater than 1300.

Take `CCCC(Sc1nc(N)c2cnn(-c3ccccc3)c2n1)C(N)=O` (centres undefined): the Ki in experiment [1] worked out at 1.08 nM; in experiment [2], 35.3 nM. The Ratio in experiment [3] stood at 33.

Consider `CCCCC(Sc1nc(N)c2cnn(-c3ccccc3)c2n1)C(N)=O` (centres undefined), for which the values for the Ki in experiment [1] and in experiment [2] were 0.939 nM and 88.3 nM, respectively. Also, the Ratio in experiment [3] was found to be 94.

For `CC(C)C(Sc1nc(N)c2cnn(-c3ccccc3)c2n1)C(N)=O` (centres undefined), the Ki was 2.73 nM in experiment [1] and 147 nM in experiment [2]. Moreover, the Ratio in experiment [3] was 54.
